Assay results reported in ChEMBL document CHEMBL1129732, “Potent, cell active, non-thiol tetrapeptide inhibitors of farnesyltransferase” (J Med Chem, 1996).

Columns and labels:
NIH3T3 = assay: Highest tested nontoxic concentration (maximum tolerated dose) against NIH3T3 cells in XTT assay; format: functional, Mus musculus
How it was run: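 Untransformed NIH 3T3 cells were seeded at 2500 cells/well. Cells were incubated 48 h at 37 °C, then XTT with phenazine methosulfate was added. XTT reduction served as the measure of live cells.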

[1] = molecular target: Protein farnesyltransferase (Homo sapiens, UniProt P49354+P49356); assay: Inhibition of Farnesyltransferase; format: protein-complex assay
[2] = molecular target: Geranylgeranyl transferase type I (Homo sapiens, UniProt P49354+P53609); assay: Inhibition of Geranylgeranyl transferase type I; format: protein-complex assay
Rat1 = assay: Inhibition of anchorage-independent growth of H-Ras-transformed rat-1 cells in soft agar; format: functional, cell-based

Work on `CSCC[C@H](NC(=O)[C@@H]1Cc2ccccc2CN1C(=O)[C@@H](NC(=O)Cc1c[nH]cn1)C(C)C)C(=O)O` yielded an MTD (NIH3T3) of over 150 µM, an IC50 [1] of 6.6 nM and an IC50 [2] of 2020 nM. The IC50 (Rat1) was 50000 nM.
In the case of `CSCC[C@H](NC(=O)[C@@H]1Cc2ccccc2CN1C(=O)[C@@H](NCCc1c[nH]cn1)C(C)C)C(=O)O`, the MTD (NIH3T3) is reported as over 150 µM, the IC50 [1] is reported as 0.79 nM and the IC50 [2] is reported as 234 nM. The IC50 (Rat1) was 3800 nM.
In the case of `CC(C)(C)[C@H](NC(=O)Cc1c[nH]cn1)C(=O)N1Cc2ccccc2C[C@H]1C(=O)N[C@@H](CCC(N)=O)C(=O)O`, the MTD (NIH3T3) is reported as over 150 µM, the IC50 [1] is reported as 28 nM and the IC50 (Rat1) is reported as 3900 nM.
Compound `CSCC[C@H](NC(=O)[C@H](Cc1ccccc1)NC(=O)[C@@H](NC(=O)[C@@H](N)Cc1cnc[nH]1)C(C)C)C(=O)O` has an IC50 [1] of 6800 nM.
With `CC(C)(C)[C@H](NC(=O)CCc1c[nH]cn1)C(=O)N1Cc2ccccc2C[C@H]1C(=O)N[C@@H](CCC(N)=O)C(=O)O` the IC50 [1] was 4.4 nM and the IC50 [2] was 168000 nM.
In the case of `CC(C)(C)[C@H](NCCCc1cnc[nH]1)C(=O)N1Cc2ccccc2C[C@H]1C(=O)N[C@@H](CCC(N)=O)C(=O)O`, the IC50 [1] is reported as 20 nM and the IC50 [2] is reported as 106000 nM.
`CC(C)(C)[C@H](NCCc1c[nH]cn1)C(=O)N1Cc2ccccc2C[C@H]1C(=O)N[C@@H](CCC(N)=O)C(=O)O` gave an IC50 [1] of 3.4 nM, an IC50 [2] of 30500 nM and an IC50 (Rat1) of 3200 nM.
With `CSCC[C@H](NC(=O)[C@@H]1Cc2ccccc2CN1C(=O)[C@@H](NC(=O)c1c[nH]cn1)C(C)C)C(=O)O` the IC50 [1] was 84 nM and the IC50 [2] was 25800 nM.
With `CSCC[C@H](NC(=O)[C@@H]1Cc2ccccc2CN1C(=O)[C@@H](NCc1c[nH]cn1)C(C)C)C(=O)O` the IC50 [1] was 114 nM and the IC50 [2] was 17400 nM.
